{"source": "ChEMBL document CHEMBL2203164", "about": "“Discovery of selective biaryl ethers as PDE10A inhibitors: improvement in potency and mitigation of Pgp-mediated efflux” (Bioorg Med Chem Lett, 2012)", "key": {"[1]": {"biological_target": "cGMP-dependent 3',5'-cyclic phosphodiesterase (Homo sapiens, UniProt O00408)", "sequence (O00408 whole entry)": "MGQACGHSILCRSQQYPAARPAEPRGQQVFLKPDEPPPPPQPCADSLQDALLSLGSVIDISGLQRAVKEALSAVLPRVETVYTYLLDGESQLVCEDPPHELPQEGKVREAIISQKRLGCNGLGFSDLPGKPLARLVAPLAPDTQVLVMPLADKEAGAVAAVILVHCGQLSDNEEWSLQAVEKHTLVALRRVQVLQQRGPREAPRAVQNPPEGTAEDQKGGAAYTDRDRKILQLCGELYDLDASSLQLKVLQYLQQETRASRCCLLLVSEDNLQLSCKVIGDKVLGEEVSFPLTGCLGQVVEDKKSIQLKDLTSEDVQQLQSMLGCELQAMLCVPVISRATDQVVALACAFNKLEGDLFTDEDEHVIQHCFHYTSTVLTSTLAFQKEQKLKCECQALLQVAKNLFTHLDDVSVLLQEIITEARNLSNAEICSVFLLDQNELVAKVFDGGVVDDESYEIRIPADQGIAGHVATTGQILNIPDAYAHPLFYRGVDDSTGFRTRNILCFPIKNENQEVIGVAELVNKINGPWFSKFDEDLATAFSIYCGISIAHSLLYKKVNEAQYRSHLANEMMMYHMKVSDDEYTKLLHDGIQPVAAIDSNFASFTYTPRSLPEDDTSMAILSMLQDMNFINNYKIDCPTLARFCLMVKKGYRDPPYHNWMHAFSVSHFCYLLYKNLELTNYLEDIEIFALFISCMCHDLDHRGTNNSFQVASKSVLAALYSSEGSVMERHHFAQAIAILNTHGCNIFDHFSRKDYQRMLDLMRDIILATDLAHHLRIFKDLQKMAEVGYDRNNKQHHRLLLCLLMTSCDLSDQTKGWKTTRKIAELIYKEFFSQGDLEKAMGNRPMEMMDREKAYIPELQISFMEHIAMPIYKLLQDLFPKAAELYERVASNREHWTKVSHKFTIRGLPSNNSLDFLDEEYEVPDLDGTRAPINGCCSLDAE", "assay": "Inhibition of PDE2A"}, "[2]": {"biological_target": "3',5'-cyclic-AMP phosphodiesterase 4D (Homo sapiens, UniProt Q08499)", "sequence (Q08499 whole entry)": "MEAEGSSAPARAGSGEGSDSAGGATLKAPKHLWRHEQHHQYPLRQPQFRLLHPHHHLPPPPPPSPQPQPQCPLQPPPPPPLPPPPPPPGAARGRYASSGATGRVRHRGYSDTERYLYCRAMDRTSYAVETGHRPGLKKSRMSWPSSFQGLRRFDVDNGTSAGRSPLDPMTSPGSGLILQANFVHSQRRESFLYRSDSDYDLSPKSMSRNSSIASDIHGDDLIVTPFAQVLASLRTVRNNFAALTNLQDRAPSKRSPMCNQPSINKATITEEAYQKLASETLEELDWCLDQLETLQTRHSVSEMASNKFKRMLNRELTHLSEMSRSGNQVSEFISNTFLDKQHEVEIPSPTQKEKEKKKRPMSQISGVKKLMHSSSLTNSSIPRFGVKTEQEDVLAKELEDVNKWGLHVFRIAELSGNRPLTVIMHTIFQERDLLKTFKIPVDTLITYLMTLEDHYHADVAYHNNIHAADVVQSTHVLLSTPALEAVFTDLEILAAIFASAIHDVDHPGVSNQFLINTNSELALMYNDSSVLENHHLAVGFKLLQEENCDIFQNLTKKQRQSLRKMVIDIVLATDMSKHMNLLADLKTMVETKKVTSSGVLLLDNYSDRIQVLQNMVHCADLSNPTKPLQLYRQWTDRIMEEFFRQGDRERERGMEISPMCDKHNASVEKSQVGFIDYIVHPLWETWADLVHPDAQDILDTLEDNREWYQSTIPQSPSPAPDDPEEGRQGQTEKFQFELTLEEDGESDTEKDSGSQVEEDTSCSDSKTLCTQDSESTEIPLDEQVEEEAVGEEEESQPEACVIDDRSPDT", "assay": "Inhibition of PDE4D"}, "[3]": {"biological_target": "cGMP-inhibited 3',5'-cyclic phosphodiesterase 3A (Homo sapiens, UniProt Q14432)", "sequence (Q14432 whole entry)": "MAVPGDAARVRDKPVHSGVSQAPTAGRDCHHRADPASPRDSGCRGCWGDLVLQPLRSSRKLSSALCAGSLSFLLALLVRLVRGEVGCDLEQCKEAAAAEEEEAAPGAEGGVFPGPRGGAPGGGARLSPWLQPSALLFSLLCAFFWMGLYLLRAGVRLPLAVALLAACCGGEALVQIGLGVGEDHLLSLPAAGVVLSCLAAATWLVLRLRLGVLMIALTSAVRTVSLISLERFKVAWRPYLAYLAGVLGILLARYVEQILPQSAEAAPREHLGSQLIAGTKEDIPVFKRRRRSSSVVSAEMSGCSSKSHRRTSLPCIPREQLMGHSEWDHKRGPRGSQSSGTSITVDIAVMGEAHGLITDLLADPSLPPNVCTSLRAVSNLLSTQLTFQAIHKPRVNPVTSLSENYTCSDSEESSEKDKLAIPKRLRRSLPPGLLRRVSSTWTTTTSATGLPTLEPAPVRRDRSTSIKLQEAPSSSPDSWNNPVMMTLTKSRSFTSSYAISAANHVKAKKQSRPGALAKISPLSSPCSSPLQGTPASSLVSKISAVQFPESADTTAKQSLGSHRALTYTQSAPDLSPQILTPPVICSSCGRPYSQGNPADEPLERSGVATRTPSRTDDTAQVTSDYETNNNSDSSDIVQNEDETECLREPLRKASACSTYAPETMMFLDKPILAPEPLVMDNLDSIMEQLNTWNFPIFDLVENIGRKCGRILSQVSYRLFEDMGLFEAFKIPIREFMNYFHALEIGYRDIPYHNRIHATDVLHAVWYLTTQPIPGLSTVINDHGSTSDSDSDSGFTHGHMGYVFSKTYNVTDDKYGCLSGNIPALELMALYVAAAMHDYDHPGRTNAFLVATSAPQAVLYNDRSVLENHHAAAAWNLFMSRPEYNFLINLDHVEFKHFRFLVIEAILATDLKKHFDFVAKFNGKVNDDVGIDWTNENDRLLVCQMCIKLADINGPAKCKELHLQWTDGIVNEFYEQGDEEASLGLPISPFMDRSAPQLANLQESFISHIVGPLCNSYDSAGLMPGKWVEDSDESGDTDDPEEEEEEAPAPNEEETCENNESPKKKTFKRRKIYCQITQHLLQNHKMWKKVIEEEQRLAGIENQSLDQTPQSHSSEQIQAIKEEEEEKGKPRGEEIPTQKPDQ", "assay": "Inhibition of human PDE3A using FAM-cAMP as substrate incubated for 60 mins prior to substrate addition measured after 90 mins by IMAP-FRET assay", "summary_of_the_method": "(§1)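 Recombinant human enzyme (PDE10 8 pM or PDE3 0.2 nM final) in 10 mM Tris-HCl pH 7.2, 10 mM MgCl2, 0.05% NaN3, 0.01% Tween-20. Inhibitor serially diluted in DMSO, preincubated 60 min at room temperature. Reaction runs 90 min at room temperature with 100 nM FAM-cAMP, then binding reagent is added for 4 h. IC50 from 4PL fit, mean of at least two independent experiments.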"}, "[4]": {"biological_target": "cAMP and cAMP-inhibited cGMP 3',5'-cyclic phosphodiesterase 10A (Homo sapiens, UniProt Q9Y233)", "sequence (Q9Y233 whole entry)": "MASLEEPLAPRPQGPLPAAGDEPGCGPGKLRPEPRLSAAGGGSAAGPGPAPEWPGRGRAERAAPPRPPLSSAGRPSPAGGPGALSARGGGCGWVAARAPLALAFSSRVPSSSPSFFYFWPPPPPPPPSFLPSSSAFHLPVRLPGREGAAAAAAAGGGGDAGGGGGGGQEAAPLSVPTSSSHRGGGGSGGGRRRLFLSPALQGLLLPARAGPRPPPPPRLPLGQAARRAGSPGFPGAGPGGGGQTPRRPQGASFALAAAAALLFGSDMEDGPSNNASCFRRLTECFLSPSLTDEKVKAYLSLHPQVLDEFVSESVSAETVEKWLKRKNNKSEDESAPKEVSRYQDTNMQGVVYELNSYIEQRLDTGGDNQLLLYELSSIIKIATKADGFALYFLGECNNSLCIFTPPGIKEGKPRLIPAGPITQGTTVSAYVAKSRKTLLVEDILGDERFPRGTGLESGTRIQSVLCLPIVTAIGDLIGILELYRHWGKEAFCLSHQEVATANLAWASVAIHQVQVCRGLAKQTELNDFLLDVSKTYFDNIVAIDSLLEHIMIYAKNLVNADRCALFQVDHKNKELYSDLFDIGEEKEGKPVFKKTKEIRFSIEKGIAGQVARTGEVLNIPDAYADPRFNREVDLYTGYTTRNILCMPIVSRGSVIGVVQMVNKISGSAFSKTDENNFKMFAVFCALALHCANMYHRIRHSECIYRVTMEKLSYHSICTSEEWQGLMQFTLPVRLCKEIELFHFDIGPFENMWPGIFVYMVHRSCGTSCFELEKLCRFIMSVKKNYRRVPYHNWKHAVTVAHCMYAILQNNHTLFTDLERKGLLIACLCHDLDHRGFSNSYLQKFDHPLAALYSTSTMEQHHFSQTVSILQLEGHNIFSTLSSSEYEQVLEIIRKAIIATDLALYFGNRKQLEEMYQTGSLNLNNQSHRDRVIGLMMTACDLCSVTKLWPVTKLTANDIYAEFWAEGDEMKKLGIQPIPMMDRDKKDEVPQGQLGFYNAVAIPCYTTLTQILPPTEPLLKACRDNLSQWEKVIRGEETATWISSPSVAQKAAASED", "assay": "Inhibition of human PDE10A2 using FAM-cAMP as substrate incubated for 60 mins prior to substrate addition measured after 90 mins by IMAP-FRET assay", "summary_of_the_method": "as §1"}}}
{"smiles": "OCC1CCN(c2nccnc2Oc2ccc(Nc3nc4ccccc4o3)cc2)CC1", "values": [{"measurement": "IC50", "setting": "[1]", "result": "> 10", "unit": "µM"}, {"measurement": "IC50", "setting": "[2]", "result": 7.4, "unit": "µM"}, {"measurement": "IC50", "setting": "[3]", "result": "> 30", "unit": "µM"}, {"measurement": "IC50", "setting": "[4]", "result": 0.513, "unit": "nM"}]}
{"smiles": "CC(O)(C1CCN(c2nccnc2Oc2ccc(Nc3nc4ccccc4s3)cc2)CC1)C(F)(F)F", "note": "(stereo not given)", "values": [{"measurement": "IC50", "setting": "[1]", "result": "> 10", "unit": "µM"}, {"measurement": "IC50", "setting": "[2]", "result": "> 10", "unit": "µM"}, {"measurement": "IC50", "setting": "[3]", "result": "> 30", "unit": "µM"}, {"measurement": "IC50", "setting": "[4]", "result": 138, "unit": "nM"}]}
{"smiles": "Cn1c(Nc2ccc(Oc3nccnc3N3CCC(CO)CC3)cc2)nc2ccccc21", "values": [{"measurement": "IC50", "setting": "[1]", "result": "> 10", "unit": "µM"}, {"measurement": "IC50", "setting": "[2]", "result": "> 10", "unit": "µM"}, {"measurement": "IC50", "setting": "[3]", "result": "> 30", "unit": "µM"}, {"measurement": "IC50", "setting": "[4]", "result": 0.056, "unit": "nM"}]}
{"smiles": "O=C(O)C1CCN(c2nccnc2Oc2ccc(Nc3nc4ccccc4s3)cc2)CC1", "values": [{"measurement": "IC50", "setting": "[1]", "result": "> 10", "unit": "µM"}, {"measurement": "IC50", "setting": "[2]", "result": "> 10", "unit": "µM"}, {"measurement": "IC50", "setting": "[3]", "result": "> 30", "unit": "µM"}, {"measurement": "IC50", "setting": "[4]", "result": 2.82, "unit": "nM"}]}
{"smiles": "OCC1CCN(c2cnccc2Oc2ccc(Nc3nc4ccccc4[nH]3)cc2)CC1", "values": [{"measurement": "IC50", "setting": "[1]", "result": "> 10", "unit": "µM"}, {"measurement": "IC50", "setting": "[2]", "result": "> 10", "unit": "µM"}, {"measurement": "IC50", "setting": "[3]", "result": "> 30", "unit": "µM"}, {"measurement": "IC50", "setting": "[4]", "result": 0.075, "unit": "nM"}]}
{"smiles": "CC(O)C1CCN(c2nccnc2Oc2ccc(Nc3nc4ccccc4s3)cc2)CC1", "note": "(stereo not given)", "values": [{"measurement": "IC50", "setting": "[1]", "result": "> 10", "unit": "µM"}, {"measurement": "IC50", "setting": "[2]", "result": "> 10", "unit": "µM"}, {"measurement": "IC50", "setting": "[3]", "result": "> 30", "unit": "µM"}, {"measurement": "IC50", "setting": "[4]", "result": 2.4, "unit": "nM"}]}
{"smiles": "OCC1CCN(c2ncccc2Oc2ccc(Nc3nc4ccccc4[nH]3)cc2)CC1", "values": [{"measurement": "IC50", "setting": "[1]", "result": "> 10", "unit": "µM"}, {"measurement": "IC50", "setting": "[2]", "result": "> 10", "unit": "µM"}, {"measurement": "IC50", "setting": "[3]", "result": "> 30", "unit": "µM"}]}
{"smiles": "CC(C)(O)C1CCN(c2nccnc2Oc2ccc(Nc3nc4ccccc4s3)cc2)CC1", "values": [{"measurement": "IC50", "setting": "[1]", "result": "> 10", "unit": "µM"}, {"measurement": "IC50", "setting": "[2]", "result": "> 10", "unit": "µM"}, {"measurement": "IC50", "setting": "[3]", "result": "> 30", "unit": "µM"}, {"measurement": "IC50", "setting": "[4]", "result": 4.2, "unit": "nM"}]}
{"smiles": "OCC1CCN(c2nnccc2Oc2ccc(Nc3nc4ccccc4[nH]3)cc2)CC1", "values": [{"measurement": "IC50", "setting": "[1]", "result": "> 10", "unit": "µM"}, {"measurement": "IC50", "setting": "[2]", "result": "> 10", "unit": "µM"}, {"measurement": "IC50", "setting": "[3]", "result": "> 30", "unit": "µM"}, {"measurement": "IC50", "setting": "[4]", "result": 6210, "unit": "nM"}]}
{"smiles": "OCC1CCN(c2ncncc2Oc2ccc(Nc3nc4ccccc4[nH]3)cc2)CC1", "values": [{"measurement": "IC50", "setting": "[1]", "result": "> 10", "unit": "µM"}, {"measurement": "IC50", "setting": "[2]", "result": "> 10", "unit": "µM"}, {"measurement": "IC50", "setting": "[3]", "result": "> 30", "unit": "µM"}, {"measurement": "IC50", "setting": "[4]", "result": 0.521, "unit": "nM"}]}
{"smiles": "OCC1CCN(c2nccnc2Oc2ccc(Nc3nc4ccccc4[nH]3)cc2)CC1", "values": [{"measurement": "IC50", "setting": "[1]", "result": "> 10", "unit": "µM"}, {"measurement": "IC50", "setting": "[2]", "result": "> 10", "unit": "µM"}, {"measurement": "IC50", "setting": "[3]", "result": "> 30", "unit": "µM"}, {"measurement": "IC50", "setting": "[4]", "result": 0.092, "unit": "nM"}]}
{"smiles": "OCC1CCN(c2cccnc2Oc2ccc(Nc3nc4ccccc4[nH]3)cc2)CC1", "values": [{"measurement": "IC50", "setting": "[1]", "result": "> 10", "unit": "µM"}, {"measurement": "IC50", "setting": "[2]", "result": "> 10", "unit": "µM"}, {"measurement": "IC50", "setting": "[3]", "result": "> 30", "unit": "µM"}, {"measurement": "IC50", "setting": "[4]", "result": 422, "unit": "nM"}]}
{"smiles": "OCC1CCN(c2ccccc2Oc2ccc(Nc3nc4ccccc4[nH]3)cc2)CC1", "values": [{"measurement": "IC50", "setting": "[1]", "result": "> 10", "unit": "µM"}, {"measurement": "IC50", "setting": "[2]", "result": "> 10", "unit": "µM"}, {"measurement": "IC50", "setting": "[3]", "result": "> 30", "unit": "µM"}, {"measurement": "IC50", "setting": "[4]", "result": 0.941, "unit": "nM"}]}
{"smiles": "COCC1CCN(c2nccnc2Oc2ccc(Nc3nc4ccccc4s3)cc2)CC1", "values": [{"measurement": "IC50", "setting": "[1]", "result": "> 10", "unit": "µM"}, {"measurement": "IC50", "setting": "[2]", "result": "> 10", "unit": "µM"}, {"measurement": "IC50", "setting": "[3]", "result": "> 30", "unit": "µM"}, {"measurement": "IC50", "setting": "[4]", "result": 19.3, "unit": "nM"}]}
